Data set [1] can be described thus: Cytotoxicity against human H69AR cells assessed as growth inhibition after 48 hrs by MTT assay. It is filed as cell-based.
Data set [2] can be described thus: Cytotoxicity against human MCF7/Dox cells assessed as growth inhibition after 48 hrs by MTT assay. It is filed as cell-based.
Data set [3] concerns MCF7-DOX. The experiment in a line: Antitumour activity against human MCF7/Dox cells xenografted in Balb/c mouse assessed as reduction in tumour volume at 5 to 15 mg/kg and measured after 30 days. It is filed as functional, organism-based.
The subject of data set [4] is MCF7. The experiment in a line: Antimigratory activity against human MCF7 cells after 36 hrs by crystal violet staining based transwell migration assay. It is filed as functional, cell-based. In short, it runs like this: (§1)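 Transwell migration assay with MCF-7 or MCF-7/DOX cells treated 36 h. Migrated cells quantified against untreated control cells. Means ± SD, n = 3.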

Data set [5] has as its target T1, Broad substrate specificity ATP-binding cassette transporter ABCG2 (Homo sapiens, UniProt Q9UNQ0).
T1 sequence (Q9UNQ0 whole entry): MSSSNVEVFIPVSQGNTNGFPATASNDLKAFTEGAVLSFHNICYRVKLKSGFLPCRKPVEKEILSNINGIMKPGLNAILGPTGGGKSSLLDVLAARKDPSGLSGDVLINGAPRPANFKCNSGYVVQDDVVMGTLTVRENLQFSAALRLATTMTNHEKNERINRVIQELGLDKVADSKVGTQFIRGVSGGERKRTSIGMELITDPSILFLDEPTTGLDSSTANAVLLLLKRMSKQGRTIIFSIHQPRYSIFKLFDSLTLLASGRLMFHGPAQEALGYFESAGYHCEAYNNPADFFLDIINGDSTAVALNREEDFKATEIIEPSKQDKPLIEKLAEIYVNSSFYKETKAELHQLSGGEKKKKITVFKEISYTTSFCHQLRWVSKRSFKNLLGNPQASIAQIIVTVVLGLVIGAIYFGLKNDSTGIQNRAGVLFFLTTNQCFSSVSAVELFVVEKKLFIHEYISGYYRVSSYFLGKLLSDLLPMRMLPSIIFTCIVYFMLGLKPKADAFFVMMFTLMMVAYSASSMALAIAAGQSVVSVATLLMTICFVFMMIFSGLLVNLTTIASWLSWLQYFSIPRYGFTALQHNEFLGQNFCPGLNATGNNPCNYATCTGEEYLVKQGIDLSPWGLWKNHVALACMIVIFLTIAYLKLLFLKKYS
In words: Reversal of ABCG2 (unknown origin)-mediated multidrug resistance expressed in MDCK2 cells assessed as potentiation of mitoxantrone-induced cytotoxicity at 25 uM after 48 hrs by MTT assay. It is filed as cell-based. In short, it runs like this:
(§2)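 Transporter selectivity screen by MTT in H69AR (MRP1-overexpressing) with doxorubicin, and in MDCK II BCRP with mitoxantrone. Compound tested at 12.5 and 25 µM alongside the cytostatic. Reversal read as decreased viability versus cytostatic alone.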

The subject of data set [6] is MCF7-DOX. The experiment in a line: Antimigratory activity against human MCF7/Dox cells after 36 hrs by crystal violet staining based transwell migration assay. It is filed as functional, cell-based. In short, it runs like this:
as §1

Data set [7] in a line: Toxicity in Balb/c mouse xenografted with human MCF7/Dox cells assessed as body weight at 5 to 15 mg/kg administered for 30 days and measured for every 2 days. It is filed as organism-based. The conditions noted are these: in vivo.
Data set [8] concerns MCF7-DOX. The experiment in a line: Cytotoxicity against human MCF7/Dox cells assessed as reduction in cell viability after 48 hrs by MTT assay. It is filed as cell-based.
Data set [9] has as its system MCF7-DOX. In words: Antitumour activity against human MCF7/Dox cells xenografted in Balb/c mouse assessed as reduction in tumour weight at 5 to 15 mg/kg and measured after 30 days. It is filed as functional, organism-based.
Data set [10] has as its system MCF7-DOX. In words: Down regulation of p-gp mRNA expression in human MCF7/Dox cells at 12.5 uM in presence of doxorubicin after 48 hrs by RT-PCR analysis. It is filed as functional, cell-based. In short, it runs like this:
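MCF-7/DOX cells exposed for 48 h to compound (12.5 µM), DOX (8 µM), or both. P-gp mRNA measured by RT-PCR versus control and DOX-alone groups.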

Data set [11] in a line: Cytotoxicity against MDCK2 cells expressing BCRP assessed as growth inhibition after 48 hrs by MTT assay. It is filed as ADME, cell-based, Canis lupus familiaris. As to conditions: dog, MDCK2 (MDCK-II) cells expressing BCRP.
For data set [12], the target named is ATP-dependent translocase ABCB1 (Homo sapiens, UniProt P08183). In words: Reversal of P-gp mediated drug efflux in human MCF7/Dox cells assessed as increase in intracellular doxorubicin accumulation at 12.5 uM after 24 hrs by DAPI based fluorescence microscopic analysis. It is filed as cell-based. Summed up:
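MCF-7/DOX cells exposed to DOX 8 µM with or without compound at 12.5 µM. Nuclei stained with DAPI. Intracellular DOX red fluorescence imaged by fluorescence microscopy.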

Data set [13] is described as follows: Cytotoxicity against human MCF7/Dox cells assessed as cell survival at 12.5 uM after 48 hrs by MTT assay relative to control. It is filed as cell-based. The conditions noted are these: read-out: Survival.
Data set [14] concerns MCF7-DOX. In words: Down regulation of p-gp protein expression in human MCF7/Dox cells at 12.5 uM in presence of doxorubicin by Western blotting analysis. The conditions noted are these: TDE = time-dependent effect. It is filed as functional, cell-based. In short, it runs like this:
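MCF-7/DOX cells exposed to compound (12.5 µM), DOX (8 µM), or the combination for 24 h and 48 h. P-gp protein measured by western blot. MCF-7 parental cells used as reference.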

Data set [15] is described as follows: Cytotoxicity against human H69 cells assessed as growth inhibition after 48 hrs by MTT assay. It is filed as cell-based. As to conditions: H69 cells (NCI-H69).
For data set [16], the target named is Multidrug resistance-associated protein 1 (Homo sapiens, UniProt P33527). In words: Reversal of MRP-1 (unknown origin)-mediated multidrug resistance expressed in human H69AR cells assessed as potentiation of doxorubicin-induced cytotoxicity at 25 uM after 48 hrs by MTT assay. It is filed as cell-based. Summed up:
as §2

The subject of data set [17] is MCF7. In words: Antimigratory activity against human MCF7 cells after 24 hrs by wound healing assay. It is filed as functional, cell-based. Summed up: (§3)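 Wound-healing assay on confluent monolayers of MCF-7 or MCF-7/DOX cells. Cells treated 24 h, then wound width imaged and migration quantified against untreated control cells. Means ± SD, n = 3.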
In data set [18] the test system is MCF7-DOX. In words: Antitumour activity against human MCF7/Dox cells xenografted in Balb/c mouse assessed as tumour growth inhibition at 5 to 15 mg/kg in presence of doxorubicin and measured after 30 days. It is filed as functional, organism-based.
Data set [19] in a line: Toxicity in Balb/c mouse xenografted with human MCF7/Dox cells assessed as effect on body weight at 5 to 15 mg/kg in presence of doxorubicin and measured after 30 days. The conditions noted are these: in vivo, 720 h. It is filed as organism-based.
Data set [20] can be described thus: Cytotoxicity against human MCF7 cells assessed as growth inhibition after 48 hrs by MTT assay. It is filed as cell-based.
Data set [21] is described as follows: Cytotoxicity against MDCK2 cells assessed as growth inhibition after 48 hrs by MTT assay. It is filed as cell-based, Canis lupus familiaris. As to conditions: dog, MDCK2 (MDCK-II) cells.
Data set [22] has as its system MCF7-DOX. In words: Antimigratory activity against human MCF7/Dox cells after 24 hrs by wound healing assay. It is filed as functional, cell-based. Summed up:
as §3

The source made the active and inactive calls. The rule behind the calls is not given here. Where only a bound is given, the exact number is not on record here.

Sequence of Multidrug resistance-associated protein 1 (P33527 whole entry): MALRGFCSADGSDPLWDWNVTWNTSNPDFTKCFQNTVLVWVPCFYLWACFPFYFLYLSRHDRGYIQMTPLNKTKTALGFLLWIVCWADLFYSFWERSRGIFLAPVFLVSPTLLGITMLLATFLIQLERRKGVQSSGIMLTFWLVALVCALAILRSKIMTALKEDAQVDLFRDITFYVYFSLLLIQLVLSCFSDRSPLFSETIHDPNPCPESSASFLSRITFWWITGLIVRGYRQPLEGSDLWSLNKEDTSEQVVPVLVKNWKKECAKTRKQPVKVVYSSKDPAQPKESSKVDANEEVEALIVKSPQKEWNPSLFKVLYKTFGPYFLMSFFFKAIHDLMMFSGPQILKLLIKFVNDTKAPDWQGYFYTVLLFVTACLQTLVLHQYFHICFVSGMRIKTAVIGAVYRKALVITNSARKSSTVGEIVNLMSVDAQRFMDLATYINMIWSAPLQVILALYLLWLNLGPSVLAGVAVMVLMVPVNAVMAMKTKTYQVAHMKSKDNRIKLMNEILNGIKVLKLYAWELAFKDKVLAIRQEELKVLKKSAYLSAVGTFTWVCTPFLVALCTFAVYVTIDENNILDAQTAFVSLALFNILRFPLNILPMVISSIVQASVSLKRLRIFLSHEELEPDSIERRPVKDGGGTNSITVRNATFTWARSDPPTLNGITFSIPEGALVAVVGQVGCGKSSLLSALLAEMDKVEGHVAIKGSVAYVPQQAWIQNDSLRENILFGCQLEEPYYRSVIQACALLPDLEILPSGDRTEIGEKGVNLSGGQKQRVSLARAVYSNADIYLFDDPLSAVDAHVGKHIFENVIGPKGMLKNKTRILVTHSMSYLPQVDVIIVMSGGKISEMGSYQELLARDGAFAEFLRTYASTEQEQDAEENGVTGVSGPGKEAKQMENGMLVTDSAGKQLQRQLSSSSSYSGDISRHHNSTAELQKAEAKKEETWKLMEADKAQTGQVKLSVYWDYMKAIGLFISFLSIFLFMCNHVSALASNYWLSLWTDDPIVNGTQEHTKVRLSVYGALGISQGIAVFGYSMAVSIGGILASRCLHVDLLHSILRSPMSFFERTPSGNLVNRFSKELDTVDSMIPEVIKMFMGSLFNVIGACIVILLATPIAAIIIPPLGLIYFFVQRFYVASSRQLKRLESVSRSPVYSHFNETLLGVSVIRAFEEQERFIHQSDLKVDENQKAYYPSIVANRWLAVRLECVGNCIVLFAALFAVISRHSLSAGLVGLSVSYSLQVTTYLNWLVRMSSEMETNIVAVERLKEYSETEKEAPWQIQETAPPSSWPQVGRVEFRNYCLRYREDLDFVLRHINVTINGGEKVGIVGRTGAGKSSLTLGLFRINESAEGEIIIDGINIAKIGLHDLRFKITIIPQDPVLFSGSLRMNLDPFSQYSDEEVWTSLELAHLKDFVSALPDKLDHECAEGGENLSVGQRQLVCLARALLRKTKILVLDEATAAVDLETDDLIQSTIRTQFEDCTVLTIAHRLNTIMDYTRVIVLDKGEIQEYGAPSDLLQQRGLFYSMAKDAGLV
Sequence of ATP-dependent translocase ABCB1 (P08183 whole entry): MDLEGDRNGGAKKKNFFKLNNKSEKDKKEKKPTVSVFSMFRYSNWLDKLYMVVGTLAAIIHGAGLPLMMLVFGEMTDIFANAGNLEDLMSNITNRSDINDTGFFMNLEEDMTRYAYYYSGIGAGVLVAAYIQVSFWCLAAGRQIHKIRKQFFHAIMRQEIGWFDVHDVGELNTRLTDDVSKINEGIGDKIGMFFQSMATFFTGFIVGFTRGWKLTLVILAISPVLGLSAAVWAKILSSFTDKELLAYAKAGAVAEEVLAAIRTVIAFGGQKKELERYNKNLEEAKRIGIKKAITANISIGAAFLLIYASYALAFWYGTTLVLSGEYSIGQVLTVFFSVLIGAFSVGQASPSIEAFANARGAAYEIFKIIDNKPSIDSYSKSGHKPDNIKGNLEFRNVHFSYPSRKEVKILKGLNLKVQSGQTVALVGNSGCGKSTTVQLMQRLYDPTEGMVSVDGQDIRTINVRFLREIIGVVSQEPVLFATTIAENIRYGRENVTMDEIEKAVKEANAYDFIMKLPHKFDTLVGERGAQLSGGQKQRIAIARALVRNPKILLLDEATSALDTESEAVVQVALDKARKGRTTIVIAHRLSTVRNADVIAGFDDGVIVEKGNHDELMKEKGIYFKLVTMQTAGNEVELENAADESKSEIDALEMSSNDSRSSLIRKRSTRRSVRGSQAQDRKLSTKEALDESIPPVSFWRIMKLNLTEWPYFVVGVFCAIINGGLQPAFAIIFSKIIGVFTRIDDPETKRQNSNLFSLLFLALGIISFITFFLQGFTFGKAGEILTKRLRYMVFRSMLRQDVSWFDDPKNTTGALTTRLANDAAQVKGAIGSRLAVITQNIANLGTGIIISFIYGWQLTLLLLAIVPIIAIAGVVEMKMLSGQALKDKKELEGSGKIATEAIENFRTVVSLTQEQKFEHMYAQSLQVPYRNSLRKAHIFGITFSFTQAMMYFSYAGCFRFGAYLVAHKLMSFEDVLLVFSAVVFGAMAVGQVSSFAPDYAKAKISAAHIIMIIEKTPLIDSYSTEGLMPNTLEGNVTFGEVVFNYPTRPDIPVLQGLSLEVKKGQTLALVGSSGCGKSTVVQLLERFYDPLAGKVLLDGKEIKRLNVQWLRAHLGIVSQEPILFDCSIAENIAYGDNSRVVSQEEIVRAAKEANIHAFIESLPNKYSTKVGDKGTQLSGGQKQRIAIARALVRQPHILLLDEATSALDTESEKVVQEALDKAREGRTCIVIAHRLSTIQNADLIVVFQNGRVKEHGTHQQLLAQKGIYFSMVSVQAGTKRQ

As to `COc1cc(OC)c(C(=O)/C=C/c2cccc(N3CCNCC3)c2)c(O)c1CC=C(C)C`, the GI50 at 48 h is 91.7 µM in data set [1]; > 100 µM in [2]; > 100 µM in [11]; > 100 µM in data set [15]; > 100 µM in data set [20]; > 100 µM in data set [21]. The inhibition entry in the data set with MCF7-DOX [3] and in the data set with MCF7-DOX [9] was “inactive” throughout. Moreover, the inhibition result with MCF7 [4], in the data set with MCF7-DOX [6], in the data set with MCF7-DOX [10], in the data set with MCF7 [17] and in the data set with MCF7-DOX [22] was “Active” each time. Also, the results for the “inhibition (INH)” value in data set [5], in data set [12] and in [16] were “Not Active”, “Active” and “Not Active”, respectively. The Activity entry in [7] and in data set [19] was “Non-Toxic” in each case. For the same compound, the IC50 in the data set on MCF7-DOX [8] turned out to be 99.9 µM. Besides, in [13], the viability at 48 h, 12.5 µM is > 99%. Besides, the inhibition entry in the data set on MCF7-DOX [14] was “Tde”. Besides, the TGI result with MCF7-DOX [18] is “Active”.

These data come from ChEMBL document CHEMBL4359857, “Design, synthesis and biological evaluation of chalcones as reversers of P-glycoprotein-mediated multidrug resistance” (Eur J Med Chem, 2019).
